{
  "source": "paper PMC6828636",
  "about": "(European Journal of Drug Metabolism and Pharmacokinetics, 2019)",
  "type_in_all_cases": "in vitro ADME",
  "key": {"P-gp and BCRP": {"system": "P-gp and BCRP", "assay": "Efflux in wildtype Caco-2 cells", "details": "human", "procedure,_shortened": "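Bidirectional transport was measured in wildtype Caco-2 cells and in proprietary derivatives with reduced BCRP (CPT-B1) or P-gp (CPT-P1) expression. Test compound was used at 0.5, 2 and 10 μM in wildtype cells and at 2 μM in the reduced-expression lines. Probe substrates served as positive controls and reference inhibitors as negative controls. Efflux ratios were calculated.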"}, "MRP2": {"target": "MRP2 (Homo sapiens, UniProt Q92887)", "sequence (Q92887 whole entry)": "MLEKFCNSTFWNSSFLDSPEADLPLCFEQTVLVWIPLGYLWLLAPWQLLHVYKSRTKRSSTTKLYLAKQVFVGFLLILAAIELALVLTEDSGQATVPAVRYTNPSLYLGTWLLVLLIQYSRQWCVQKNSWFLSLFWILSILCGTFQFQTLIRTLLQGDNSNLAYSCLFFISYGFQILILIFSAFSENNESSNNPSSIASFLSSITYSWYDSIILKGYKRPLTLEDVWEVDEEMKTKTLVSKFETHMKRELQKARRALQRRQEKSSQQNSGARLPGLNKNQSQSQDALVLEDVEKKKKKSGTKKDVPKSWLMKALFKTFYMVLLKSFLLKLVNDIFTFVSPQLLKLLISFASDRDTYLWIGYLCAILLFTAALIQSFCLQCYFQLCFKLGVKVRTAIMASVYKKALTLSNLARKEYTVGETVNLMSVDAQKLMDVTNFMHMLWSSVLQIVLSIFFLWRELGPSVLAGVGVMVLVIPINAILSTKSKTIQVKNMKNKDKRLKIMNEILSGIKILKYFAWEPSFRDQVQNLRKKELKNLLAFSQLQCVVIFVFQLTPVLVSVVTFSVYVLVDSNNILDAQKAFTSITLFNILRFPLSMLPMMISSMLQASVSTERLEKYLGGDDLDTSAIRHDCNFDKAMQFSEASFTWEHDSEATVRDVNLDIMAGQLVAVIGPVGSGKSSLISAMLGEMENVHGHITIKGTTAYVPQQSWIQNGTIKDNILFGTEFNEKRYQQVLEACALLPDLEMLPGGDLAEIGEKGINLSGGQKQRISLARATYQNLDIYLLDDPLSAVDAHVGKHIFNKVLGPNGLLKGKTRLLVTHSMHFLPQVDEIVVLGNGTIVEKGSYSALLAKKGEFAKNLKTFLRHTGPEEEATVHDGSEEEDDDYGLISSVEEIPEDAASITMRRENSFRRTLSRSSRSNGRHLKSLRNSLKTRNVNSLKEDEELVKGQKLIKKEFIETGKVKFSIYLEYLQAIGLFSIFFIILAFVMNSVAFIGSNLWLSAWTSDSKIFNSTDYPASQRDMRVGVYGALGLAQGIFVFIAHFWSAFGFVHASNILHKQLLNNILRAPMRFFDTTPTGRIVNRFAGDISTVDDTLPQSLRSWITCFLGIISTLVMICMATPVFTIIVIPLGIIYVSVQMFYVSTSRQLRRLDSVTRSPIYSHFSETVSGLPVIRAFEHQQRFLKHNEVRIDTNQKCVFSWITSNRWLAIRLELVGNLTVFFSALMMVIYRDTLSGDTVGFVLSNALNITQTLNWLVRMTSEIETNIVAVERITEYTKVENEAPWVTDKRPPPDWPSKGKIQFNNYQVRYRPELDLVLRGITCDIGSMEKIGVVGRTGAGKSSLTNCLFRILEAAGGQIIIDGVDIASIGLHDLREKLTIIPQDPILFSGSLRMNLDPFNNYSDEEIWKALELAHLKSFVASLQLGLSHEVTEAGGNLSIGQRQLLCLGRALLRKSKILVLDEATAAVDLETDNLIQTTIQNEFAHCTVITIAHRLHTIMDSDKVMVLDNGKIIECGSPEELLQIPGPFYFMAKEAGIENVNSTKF", "assay": "MRP2 inhibition in transfected HEK cells", "procedure,_shortened": "(§1)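 HEK cells were transfected with MRP2, MATE1 or MATE2-K. Pairs were CDCF/benzbromarone (MRP2), metformin/cimetidine (MATE1) and metformin/pyrimethamine (MATE2-K). Probe transport was assessed with and without test compound, and IC50 was determined.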"}, "CYP3A4 [1]": {"system": "CYP3A4", "assay": "CYP3A4 induction in primary-cultured human hepatocytes", "details": "for induction of CYP3A4 enzymatic activity: three donors, 3 days dosing, 0.005–10 mg/l"}, "CYP3A4 [2]": {"target": "CYP3A4 (Homo sapiens, UniProt P08684)", "sequence (P08684 whole entry, canonical isoform)": "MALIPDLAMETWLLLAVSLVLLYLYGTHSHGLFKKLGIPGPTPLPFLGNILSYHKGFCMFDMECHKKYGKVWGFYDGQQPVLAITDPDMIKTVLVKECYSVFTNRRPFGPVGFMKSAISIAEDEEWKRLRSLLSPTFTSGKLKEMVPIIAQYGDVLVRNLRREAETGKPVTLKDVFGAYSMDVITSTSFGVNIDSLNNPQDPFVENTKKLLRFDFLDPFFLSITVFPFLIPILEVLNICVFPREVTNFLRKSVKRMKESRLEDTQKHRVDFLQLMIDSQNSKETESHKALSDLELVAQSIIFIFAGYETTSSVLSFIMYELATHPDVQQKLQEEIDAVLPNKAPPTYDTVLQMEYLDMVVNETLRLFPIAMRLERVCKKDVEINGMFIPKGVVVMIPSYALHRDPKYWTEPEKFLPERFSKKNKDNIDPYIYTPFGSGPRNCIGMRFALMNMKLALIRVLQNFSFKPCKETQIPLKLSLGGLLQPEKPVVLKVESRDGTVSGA", "assay": "CYP3A4 inhibition in human liver microsomes", "procedure,_shortened": "(§2)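 Pooled human liver microsomes were incubated with standard CYP-selective substrates, with and without test compound at 0.03–100 μM. Standard selective inhibitors for each isoform ran in parallel as positive controls. Read-out was IC50. For CYP3A4 only, time-dependent inhibition was also tested after 30 min preincubation, using midazolam and testosterone as substrates.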"}, "CYP2B6": {"target": "T1, CYP2B6 (Homo sapiens, UniProt P20813)", "T1 sequence (P20813 1-491)": "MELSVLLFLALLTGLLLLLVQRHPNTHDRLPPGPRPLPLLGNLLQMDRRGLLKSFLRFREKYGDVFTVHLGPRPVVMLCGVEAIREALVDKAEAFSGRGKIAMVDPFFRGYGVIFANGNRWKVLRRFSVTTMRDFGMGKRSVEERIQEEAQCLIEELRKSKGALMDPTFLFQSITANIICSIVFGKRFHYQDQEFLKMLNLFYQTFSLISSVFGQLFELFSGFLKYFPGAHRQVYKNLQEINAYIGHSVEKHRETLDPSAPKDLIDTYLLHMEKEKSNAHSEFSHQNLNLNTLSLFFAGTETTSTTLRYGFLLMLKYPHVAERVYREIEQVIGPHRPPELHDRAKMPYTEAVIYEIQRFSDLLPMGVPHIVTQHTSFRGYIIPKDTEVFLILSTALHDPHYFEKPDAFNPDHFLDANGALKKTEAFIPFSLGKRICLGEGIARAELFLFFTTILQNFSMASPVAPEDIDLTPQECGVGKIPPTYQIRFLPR", "assay": "biochemical"}, "OCT2": {"target": "OCT2 (Homo sapiens, UniProt O15244)", "sequence (O15244 whole entry)": "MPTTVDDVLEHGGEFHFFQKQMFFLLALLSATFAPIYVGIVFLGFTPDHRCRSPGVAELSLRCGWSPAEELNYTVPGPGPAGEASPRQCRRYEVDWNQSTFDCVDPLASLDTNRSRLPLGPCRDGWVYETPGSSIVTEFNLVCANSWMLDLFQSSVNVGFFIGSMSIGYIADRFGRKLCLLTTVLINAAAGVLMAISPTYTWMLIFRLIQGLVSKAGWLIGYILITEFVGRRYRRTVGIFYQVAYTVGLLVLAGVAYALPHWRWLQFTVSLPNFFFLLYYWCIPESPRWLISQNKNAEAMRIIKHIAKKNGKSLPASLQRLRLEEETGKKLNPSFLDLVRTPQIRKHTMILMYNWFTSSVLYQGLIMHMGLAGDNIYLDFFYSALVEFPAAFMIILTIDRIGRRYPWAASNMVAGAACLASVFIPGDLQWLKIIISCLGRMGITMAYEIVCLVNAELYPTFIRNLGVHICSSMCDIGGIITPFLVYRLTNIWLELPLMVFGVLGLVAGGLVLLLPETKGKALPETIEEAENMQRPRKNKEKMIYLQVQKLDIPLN", "assay": "OCT2 uptake inhibition in transfected HEK cells", "procedure,_shortened": "(§3)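 HEK cells overexpressing NTCP, OAT1, OAT3, OATP2B1, OCT1 or OCT2 were incubated with probe substrate. Pairs were estrone 3-sulfate/cyclosporin A (NTCP), PAH/probenecid (OAT1), furosemide/probenecid (OAT3), estrone 3-sulfate/glibenclamide (OATP2B1), 3H-MPP+/decynium 22 (OCT1) and 3H-MPP+/imipramine (OCT2). IC50 was determined with and without test compound, at ≤50 µM for the parent and ≤10 µM for the metabolite.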"}, "CYP2C8": {"target": "T2, CYP2C8 (Homo sapiens, UniProt P10632)", "T2 sequence (P10632 1-490)": "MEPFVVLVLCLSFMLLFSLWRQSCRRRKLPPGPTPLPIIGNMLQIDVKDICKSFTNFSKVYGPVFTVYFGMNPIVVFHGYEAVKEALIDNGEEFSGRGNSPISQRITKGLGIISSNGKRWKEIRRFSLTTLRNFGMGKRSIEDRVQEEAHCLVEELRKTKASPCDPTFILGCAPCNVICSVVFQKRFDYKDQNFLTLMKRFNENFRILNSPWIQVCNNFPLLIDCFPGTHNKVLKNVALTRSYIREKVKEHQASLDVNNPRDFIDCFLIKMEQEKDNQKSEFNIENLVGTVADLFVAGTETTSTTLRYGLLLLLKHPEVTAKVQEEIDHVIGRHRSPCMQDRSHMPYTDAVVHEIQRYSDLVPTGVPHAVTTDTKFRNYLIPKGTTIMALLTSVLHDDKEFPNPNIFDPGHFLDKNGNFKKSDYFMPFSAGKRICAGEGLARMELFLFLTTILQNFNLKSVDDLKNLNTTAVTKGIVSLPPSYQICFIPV", "assay": "CYP2C8 inhibition in human liver microsomes", "procedure,_shortened": "as §2"}, "OCT1": {"target": "T3, OCT1 (Homo sapiens, UniProt O15245)", "T3 sequence (O15245 1-554)": "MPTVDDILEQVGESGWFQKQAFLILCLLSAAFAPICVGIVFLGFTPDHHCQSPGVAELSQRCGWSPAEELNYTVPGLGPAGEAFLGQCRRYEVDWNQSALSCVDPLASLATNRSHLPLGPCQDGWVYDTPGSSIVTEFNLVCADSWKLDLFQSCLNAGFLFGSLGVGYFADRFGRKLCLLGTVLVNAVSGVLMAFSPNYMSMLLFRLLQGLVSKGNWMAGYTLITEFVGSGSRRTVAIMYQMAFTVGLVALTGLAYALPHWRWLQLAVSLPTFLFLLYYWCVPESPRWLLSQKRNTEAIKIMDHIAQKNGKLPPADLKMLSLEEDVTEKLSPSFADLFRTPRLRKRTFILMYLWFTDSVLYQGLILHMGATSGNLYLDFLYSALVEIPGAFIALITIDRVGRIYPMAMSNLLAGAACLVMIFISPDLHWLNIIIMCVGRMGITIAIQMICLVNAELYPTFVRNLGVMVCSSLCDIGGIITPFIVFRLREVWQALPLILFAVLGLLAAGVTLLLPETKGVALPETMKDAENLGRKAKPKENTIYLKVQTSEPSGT", "assay": "OCT1 uptake inhibition in transfected HEK cells", "procedure,_shortened": "as §3"}, "MATE2-K": {"target": "MATE2-K (Homo sapiens, UniProt Q86VL8)", "sequence (Q86VL8 1-566 isoform Q86VL8-3)": "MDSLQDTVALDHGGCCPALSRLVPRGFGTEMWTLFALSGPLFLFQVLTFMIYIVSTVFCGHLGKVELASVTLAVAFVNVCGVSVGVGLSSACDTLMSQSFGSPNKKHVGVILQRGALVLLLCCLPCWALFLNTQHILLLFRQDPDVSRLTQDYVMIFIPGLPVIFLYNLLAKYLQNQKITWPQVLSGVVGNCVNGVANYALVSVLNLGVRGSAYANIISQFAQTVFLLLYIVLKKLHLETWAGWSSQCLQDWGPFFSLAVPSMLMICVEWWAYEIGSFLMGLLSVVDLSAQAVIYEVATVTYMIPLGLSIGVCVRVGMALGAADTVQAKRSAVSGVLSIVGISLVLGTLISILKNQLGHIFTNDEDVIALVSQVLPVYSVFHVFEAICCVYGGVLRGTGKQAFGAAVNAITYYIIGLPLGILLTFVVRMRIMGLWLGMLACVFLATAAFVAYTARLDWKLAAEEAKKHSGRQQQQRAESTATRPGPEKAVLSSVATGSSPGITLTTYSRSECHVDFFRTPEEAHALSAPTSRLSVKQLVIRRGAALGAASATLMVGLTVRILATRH", "assay": "MATE2-K inhibition in transfected HEK cells", "procedure,_shortened": "as §1"}, "MATE1": {"target": "MATE1 (Homo sapiens, UniProt Q96FL8)", "sequence (Q96FL8 whole entry)": "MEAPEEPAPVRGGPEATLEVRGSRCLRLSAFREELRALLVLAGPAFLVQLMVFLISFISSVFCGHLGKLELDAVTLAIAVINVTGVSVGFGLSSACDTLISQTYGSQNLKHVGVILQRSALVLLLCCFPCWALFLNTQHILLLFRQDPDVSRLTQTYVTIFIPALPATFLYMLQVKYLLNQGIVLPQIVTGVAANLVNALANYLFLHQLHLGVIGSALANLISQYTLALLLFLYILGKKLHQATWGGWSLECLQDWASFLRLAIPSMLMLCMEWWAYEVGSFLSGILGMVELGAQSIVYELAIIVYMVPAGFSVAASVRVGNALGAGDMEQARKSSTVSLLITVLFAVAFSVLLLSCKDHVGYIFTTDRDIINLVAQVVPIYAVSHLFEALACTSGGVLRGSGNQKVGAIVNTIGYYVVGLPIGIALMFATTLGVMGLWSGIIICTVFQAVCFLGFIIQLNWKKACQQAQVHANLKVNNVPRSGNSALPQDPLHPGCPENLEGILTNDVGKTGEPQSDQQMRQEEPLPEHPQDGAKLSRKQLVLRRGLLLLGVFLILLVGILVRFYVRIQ", "assay": "MATE1 inhibition in transfected HEK cells", "procedure,_shortened": "as §1"}, "[3]": {"details": "read-out: IC50, CYP3A4 (with pre-incubation), human liver microsomes, substrate midazolam, 30 min pre-incubation"}, "[4]": {"details": "read-out: IC50, CYP3A4 (with pre-incubation), human liver microsomes, substrate testosterone, 30 min pre-incubation"}},
  "note": "Like-named read-outs stand apart in the source and are kept apart here.",
  "data": [
    {"smiles": "CC(O)c1cc(C(=O)N[C@@H](C)Cn2ccc(-c3ccc(C#N)c(Cl)c3)n2)[nH]n1", "note": "(stereo partly drawn) [Darolutamide, darolutamide]", "values": [
      {"measurement": "efflux ratio at 0.5 μM", "setting": "P-gp and BCRP", "result": 78},
      {"measurement": "efflux ratio at 2 μM", "setting": "P-gp and BCRP", "result": 98},
      {"measurement": "efflux ratio at 10 μM", "setting": "P-gp and BCRP", "result": 14},
      {"measurement": "IC50", "setting": "MRP2", "result": "> 50", "unit": "µM"},
      {"measurement": "CYP3A4 induction as % of rifampicin response", "setting": "CYP3A4 [1]", "result": 28, "unit": "%"},
      {"measurement": "induction of CYP3A4 enzymatic activity", "setting": "CYP3A4 [1]", "result": "≤ 5.3", "unit": "fold"},
      {"measurement": "IC50", "setting": "CYP3A4 [2]", "result": "> 100", "unit": "µM"},
      {"measurement": "IC50", "setting": "CYP3A4 [2]; [3]", "result": "> 100", "unit": "µM"},
      {"measurement": "IC50", "setting": "CYP3A4 [2]; [4]", "result": "> 100", "unit": "µM"},
      {"measurement": "IC50", "setting": "CYP2B6", "result": "> 100", "unit": "µM"},
      {"measurement": "IC50", "setting": "OCT2", "result": "> 50", "unit": "µM"},
      {"measurement": "IC50", "setting": "CYP2C8", "result": "> 100", "unit": "µM"},
      {"measurement": "IC50", "setting": "OCT1", "result": "> 50", "unit": "µM"},
      {"measurement": "IC50", "setting": "MATE2-K", "result": 9.5, "unit": "µM"},
      {"measurement": "IC50", "setting": "MATE1", "result": 32.3, "unit": "µM"}
    ]},
    {"smiles": "CC(=O)c1cc(C(=O)N[C@@H](C)Cn2ccc(-c3ccc(C#N)c(Cl)c3)n2)[nH]n1", "note": "[Keto-darolutamide, keto-darolutamide]", "values": [
      {"measurement": "IC50", "setting": "MRP2; read-out: IC50, MRP2, HEK cells, substrate CDCF, reference benzbromarone", "result": "> 10", "unit": "µM"},
      {"measurement": "induction of CYP3A4 enzymatic activity", "setting": "CYP3A4 [1]", "result": "≤ 5.4", "unit": "fold"},
      {"measurement": "IC50", "setting": "CYP3A4 [2]; [3]", "result": "> 50", "unit": "µM"},
      {"measurement": "IC50", "setting": "CYP3A4 [2]; [4]", "result": "> 50", "unit": "µM"},
      {"measurement": "IC50", "setting": "CYP3A4 [2]; read-out: IC50, CYP3A4, human liver microsomes, substrate midazolam", "result": "> 50", "unit": "µM"},
      {"measurement": "IC50", "setting": "CYP3A4 [2]; read-out: IC50, CYP3A4, human liver microsomes, substrate testosterone", "result": "> 50", "unit": "µM"},
      {"measurement": "IC50", "setting": "CYP2B6; read-out: IC50, CYP2B6, human liver microsomes, substrate bupropion", "result": 54.2, "unit": "µM"},
      {"measurement": "IC50", "setting": "OCT2; read-out: IC50, OCT2, HEK cells, substrate 3H-MPP+, reference imipramine", "result": "> 2", "unit": "µM"},
      {"measurement": "IC50", "setting": "CYP2C8; read-out: IC50, CYP2C8, human liver microsomes, substrate paclitaxel", "result": 48.6, "unit": "µM"},
      {"measurement": "IC50", "setting": "OCT1; read-out: IC50, OCT1, HEK cells, substrate 3H-MPP+, reference decynium 22", "result": "> 10", "unit": "µM"},
      {"measurement": "IC50", "setting": "MATE2-K; read-out: IC50, MATE2 K, HEK cells, substrate metformin, reference pyrimethamine", "result": 3, "unit": "µM"},
      {"measurement": "IC50", "setting": "MATE1; read-out: IC50, MATE1, HEK cells, substrate metformin, reference cimetidine", "result": "> 10", "unit": "µM"}
    ]}
  ]
}
